Measured values as given in ChEMBL document CHEMBL4513216, “Probing the Open Global Health Chemical Diversity Library for Multistage-Active Starting Points for Next-Generation Antimalarials” (ACS Infect Dis, 2020).

Experiment: Toxicity liver stage against HepG2, at 10uM
Format: cell-based
Set-up: test concentration 10 uM, cell line HepG2-A16-CD81EGFP
Conditions: human, HepG2-A16-CD81EGFP cells; read-out: INHIBITION
Procedure, shortened: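 Uninfected HepG2-A16-CD81EGFP cells, 3 × 10^3 per well, 1536-well, plated on prespotted compound at 10 μM final, parasite-free screening media added to match infected plates; puromycin 10 μM positive, DMSO 0.5% negative; run in parallel with 48 h PbLuc assay at 37 °C, 5% CO2; viability by CellTiter-Glo luminescence, normalized to controls.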

| SMILES | cytotoxicity at 10 µM |
| --- | --- |
| Cc1cc2cc(Nc3c(C#N)c(=O)n(C)c(=O)n3C)ccc2[nH]1 | 1.11% |
| CC(c1ccncc1)N(CCN(C)C)C(=O)Nc1ccc(Cl)c(Cl)c1 (stereo not given) | 7.41% |
| Cc1nn2cnnc2c(C)c1CCC(=O)Nc1nnc(C2CC2)s1 | -2.89% |
| CN1CCC(CNC(=O)NCc2ccc(F)cc2)CC1 | -10.1% |
| Cc1nc(N2CCCC2)nc2c1CN(C(=O)c1ccco1)CC2 | 5.29% |
| CN(C)C(=O)c1nc2c(n1C)CCN(Cc1ccccc1)C2 | 7.83% |
| Cc1noc([C@H]2COC[C@H]3CN(C(=O)Cc4ccsc4)C[C@H]32)n1 | -3.26% |
| COc1cccc2c1ccn2CCNC(=O)C(C)C | 5.66% |
| COCC1CC2(CCN(C(=O)c3cccn3C)CC2)CN1C(C)C (stereo not given) | -14.2% |
| Cc1cc(C(=O)NCC2COCc3c(C)nnn3C2)no1 (stereo not given) | -7.32% |
| O=C1CCC(c2nc(C3CCN(C(=O)Cc4cccs4)CC3)no2)N1 (stereo not given) | -2.83% |
| Cc1ncsc1C(=O)N1CCC(O)(Cn2c(C)cc3ccncc32)CC1 | 9.59% |
| NC(=O)c1cc(CC2CCCN(c3cnccn3)C2)ncn1 (stereo not given) | -1.15% |
| CCCC(=O)N1CCC(Cc2ccccc2-c2ccccc2)(C(N)=O)C1 (stereo not given) | -23.6% |
| CC(=O)c1ccc(-c2cc(C(F)(F)F)cc(N(C)C)n2)cc1 | 4.02% |
| CC(NC(N)=O)C(=O)NCc1ccc(Br)c(F)c1 (stereo not given) | 7.97% |
| c1csc(-c2noc(C3CCCOC3)n2)c1 (stereo not given) | 7.39% |
| CCC(C)(CC(=O)OC)NCc1noc(C)n1 (stereo not given) | -4.39% |
| O=C(CCSc1ccc(F)cc1)N1CCN(c2cnccn2)CC1 | -42.8% |
| CSc1cc(CNC(=O)CCOc2ccccc2C)ccn1 | 6.72% |
| CCC(C)NC(=O)Nc1cccc(OC)c1 (stereo not given) | 0.554% |
| O=C(Nc1cnn(Cc2ccc(Cl)cc2)c1)N1CCCC1CO (stereo not given) | -1.13% |

| SMILES | cytotoxicity at 10 µM |
| --- | --- |
| COCC(=O)N1CCN(c2ccc(C(=O)OC)cc2)CC1C (stereo not given) | -14.2% |
| CCC(CC)NC(=O)c1cncc(Br)c1 | -0.211% |
| CC(C(=O)NS(=O)(=O)Cc1cc(-c2ccccc2)no1)C1CC1 (stereo not given) | -2.72% |
| O=C(Nc1ccc(CN2CCOCC2)cc1)c1nccn2ccnc12 | -8.3% |
| CC(C)=CCS(=O)(=O)Cc1ccn(-c2cccc(F)c2)n1 | 6.37% |
| CS(=O)(=O)NC1CCN(C(=O)c2ccc(Br)o2)C1 (stereo not given) | -7.03% |
| COC(=O)c1cc(OC)c(OC)cc1NCc1c(C)noc1C | 4% |
| CS(=O)(=O)NCC1CCCN(C(=O)Nc2cccc3ccccc23)C1 (stereo not given) | -139% |
| O=C(CS(=O)(=O)C1CCCC1)NC(c1ccc(F)cc1)C1CC1 (stereo not given) | -159% |
| Cc1cc(NC(=O)CNC(C)(C)c2ccc3c(c2)OCO3)on1 | 7.51% |
| CCc1ncc2c(n1)CN(CC(O)COc1ccc(C#N)cc1)CC2 (stereo not given) | -7.65% |
| CN1CCCN(c2nc(C3CC3)ns2)CC1 | -3.23% |
| c1ccc(OCCNC2CCN(c3ncccn3)CC2)cc1 | 1.85% |
| CCC1CN(c2cnn(C)c(=O)c2Br)CCO1 (stereo not given) | -5.09% |
| O=C(Cc1csc(N2CCNC2=O)n1)NCC1(c2ccccc2)CC1 | -123% |
| CCOc1ccc(NC2CCN(C)C2=O)cn1 (stereo not given) | -3.7% |
| CC(C)(CNc1cn[nH]c(=O)c1Cl)c1ccc2c(c1)OCO2 | 6.67% |
| CC(C)NC(=O)C1CCN(Cn2ccc(-c3ccc(F)cc3)n2)CC1 | 7.07% |
| FC(F)(F)c1ccnc(N2CCCOCC2)c1 | -1.41% |
| Cc1nnc(CN(Cc2ccccc2Br)C2CC2)o1 | 5.2% |
| CN1CCN(c2ccc(F)cc2NC(=O)NCC[S+](C)[O-])CC1 (stereo not given) | -10.7% |
| COc1ccc(C2CCN(C(=O)c3ncccc3OC(C)C)C2)cc1 (stereo not given) | -6.45% |

| SMILES | cytotoxicity at 10 µM |
| --- | --- |
| COc1c(NC(=O)C(C)CCOc2ccccc2)c(C)nn1C (stereo not given) | 8.96% |
| Cn1cnc2cc(C(=O)NS(=O)(=O)c3ccccc3Cl)ccc21 | -7.43% |
| Cc1ccc(CC(=O)N2CCN(C(C)c3ccccc3F)CC2)cn1 (stereo not given) | -9.75% |
| COc1ccc(F)cc1C(C)NC(=O)Nc1nnc(C)s1 (stereo not given) | -1.01% |
| CCc1nnc2n1CCN(C(=O)c1ccc3nc(C)c(C)nc3c1)C2 | -10.9% |
| Cc1ccoc1C(=O)N1C[C@H](OCC2CC2)[C@H]2OCCC[C@H]21 | 2.89% |
| CCCSc1ccccc1NC(=O)N1CCC(N2CCSCC2)CC1 | -4.73% |
| CCCc1n[nH]c(=O)n1Cc1ccc(OC)cc1 | -130% |
| CCN(CC1CCCN(CCc2cccc(OC)c2)C1)C(=O)CSC (stereo not given) | 8.76% |
| O=C(C1CCOCC1)N1CC[C@@](O)(c2ccccc2)[C@H]2CCCC[C@@H]21 | -8.35% |
| COCCN1CCC(CN(Cc2ccncc2)C2CCCCC2)CC1 | -2.91% |
| CCCOCCN1CCc2[nH]c(-c3ccc(OC)cc3)nc2C1 | -113% |
| CN1CCN(C[C@H]2CC[C@@H](Cc3ccc4c(c3)OCO4)O2)CC1 | -5.13% |
| COCCN(Cc1sccc1C)C(=O)COc1cccnc1 | -138% |
| COC[C@]1(O)CCN(c2cc(OC)ncn2)CC1(C)C | 5.66% |
| Cc1nn2c(N3CCCC(C(N)=O)C3)cc(-c3ccccc3)nc2c1C (stereo not given) | -4.45% |
| CC(NC(=O)COc1ccc(Cl)cc1Cl)c1nncn1C(C)C (stereo not given) | 1.67% |
| CN(C)C(C(=O)N1CCCN(C(=O)C2CCC2)CC1)c1ccccc1F (stereo not given) | -2.11% |
| c1cc(-c2ccc(CN3CCCC4(CCNC4)C3)s2)[nH]n1 (stereo not given) | -152% |
| CS(=O)(=O)NC1CCN(C(=O)c2cnc(-c3cccnc3)nc2)CC1 | -6.47% |
| Nc1cc(C(=O)N2CCC3(CC2)Nc2ccccc2NC3=O)ccn1 | 6.13% |
| O=S(=O)(c1ccc(-c2cnco2)cc1)N1CCCC(O)(CO)CC1 (stereo not given) | 1.72% |

| SMILES | cytotoxicity at 10 µM |
| --- | --- |
| Cc1ccccc1CCC1CCCN(C(=O)Cc2cc(=O)[nH]c(N)n2)C1 (stereo not given) | 4.6% |
| CC(=O)N1CCc2[nH]cnc2C12CCN(CC1CCOC1)CC2 (stereo not given) | -8.46% |
| COCCn1ccnc1C1CCCN(C(=O)c2cccnc2SC)C1 (stereo not given) | -14.2% |
| CC(C)(O)CCc1cccc(C(=O)N[C@@H](CO)C(N)=O)c1 | 4.76% |
| CCOc1ccccc1-n1c(C2CC(=O)N(C)C2)n[nH]c1=O (stereo not given) | 2.48% |
| COc1cccc(-c2noc(-c3ccc(NCC4CC4)nc3)n2)c1OC | 6.65% |
| Cc1ncccc1OCC(=O)N1CCN[C@H]2CS(=O)(=O)C[C@H]21 | 13.1% |
| CC(C)N1CCCC2(CCN(C(=O)CCCn3cncn3)C2)C1=O (stereo not given) | -11.1% |
| CC(C)Cc1cc(NC(=O)c2cc(Cl)c[nH]2)n(C)n1 | -7.94% |
| O=C(Nc1cc(C(F)(F)F)c[nH]c1=O)N1CCOCC1 | -3.03% |
| O=C(O)c1c[nH]c2cc(NS(=O)(=O)c3cc(F)ccc3Cl)ccc12 | -1.43% |
| CCn1c(C(=O)N2CCN(CC[S+](C)[O-])CC2)cc2ccccc21 (stereo not given) | -3.49% |
| O=S1(=O)CCC(N(Cc2nc3ccccc3o2)Cc2cccs2)C1 (stereo not given) | -3.08% |
| Cn1ccnc1C(NCc1ccc(Br)cc1)c1ccccc1 (stereo not given) | -6.39% |
| CC(NC(=O)CCC(=O)c1cccs1)c1nnc2n1CCC2 (stereo not given) | -15.1% |
| CC(C)(C)c1n[nH]c(C2CN(C(=O)CCc3cccs3)CCO2)n1 (stereo not given) | -10.6% |
| CC(C)c1ccc(OCC(=O)NS(=O)(=O)c2cccnc2)cc1 | -5.19% |
| O=C(COCC1CC1)Nc1ncn(CC(=O)N2CCCCCC2)n1 | -11.9% |
| Cn1cc(C2CCCN2C(=O)COCCc2ccccc2)cn1 (stereo not given) | -2.87% |
| CCc1cnc(CN(C)C2CCN(CC(=O)Nc3cc(C)on3)C2)o1 (stereo not given) | 0.2% |
| Cc1cnn(CCNCC(O)COc2c(Cl)cccc2Cl)c1 (stereo not given) | -5.4% |
| Cn1ccnc1CNCC1CCCN1c1cccnn1 (stereo not given) | -11.3% |

| SMILES | cytotoxicity at 10 µM |
| --- | --- |
| O=C(c1cnc(-c2ccccn2)s1)N1CCCC(n2cccn2)C1 (stereo not given) | -11.9% |
| CCn1cc(NC(=O)NCC(C)(C)N2CCc3ccccc3C2)cn1 | -5.16% |
| Cc1nc(CN(Cc2ccc3c(c2)OCCO3)C2CCCC2)no1 | -9.19% |
| Cc1cc(CC(=O)NCc2ccnc(OCC(F)(F)F)c2)no1 | -2.17% |
| CN(C)[C@@H]1CCN(c2ncccn2)[C@H]1Cc1cccnc1 | -3.9% |
| Cn1cccc1C(=O)N1CCN(Cc2ccncc2)c2ncccc2C1 | -0.395% |
| c1cnc(N2CC[C@@H]3CN(Cc4ccncc4)CCO[C@@H]3C2)nc1 | 5.53% |
| Cc1nc(CN2CCc3ncnc(C4CCOC4)c3CC2)cs1 (stereo not given) | 3.05% |
| Cn1cnc2c1C(COCC1CC1)CN(c1ncccn1)C2 (stereo not given) | 7.22% |
| Cc1ccc(C2(CN3CCN(Cc4cncn4C)CC3)CC2)cc1 | -13.1% |
| COCCN1CCC2(CC1)CN(C(C)=O)c1ccc(C)cc12 | 3.77% |
| O=C(CC1CCCC1)N1C[C@H](OCc2ccncc2)[C@H]2OCCC[C@H]21 | 2.75% |
| Cc1ccc(C(=O)N2Cc3c(CN4CCCCC4)nn(C)c3C2)cc1F | -4.15% |
| CN1CCN(C(=O)[C@H]2C[C@@H]3CCN(c4ncc(F)cn4)C[C@@H]3O2)CC1 | -6.69% |
| O=C(NC[C@]12COC[C@H]1CN(Cc1cccnc1)C2)c1ccsc1 | 2.95% |
| O=C(c1ccsc1)N1CCO[C@@H]2CN(Cc3ccccn3)CC[C@@H]2C1 | -123% |
| CC(C)n1nc(Cn2cccn2)c2c1CN(C1CCOCC1)C2 | 6.98% |
| Cc1ncnc2c1CCN(Cc1cccs1)CC2 | 1.17% |
| CCCS(=O)(=O)N1C[C@@H]2CN(Cc3ccco3)CCO[C@@H]2C1 | -142% |
| Cc1cc(C(=O)N2CCC3(CC2)CC(c2cccnc2)C(=O)N3)no1 (stereo not given) | -133% |
| Cc1ccc(CN2CCc3ncnc(C4CCOC4)c3CC2)s1 (stereo not given) | -0.827% |
| CCc1ccc(NC(=O)N2C[C@@H]3C[C@H](C(=O)NC(C)C)[C@H](C2)O3)cc1 | -1.67% |
